# Measurements from ChEMBL document CHEMBL3120126, “Discovery of hepatitis C virus NS3-4A protease inhibitors with improved barrier to resistance and favorable liver distribution” (J Med Chem, 2014).
# Legend:
# [1] = Drug uptake in rat liver after 8 hrs; assay type: ADME, tissue-based; conditions: read-out: Drug uptake
# [2] = Oral bioavailability in rat at 10 mg/kg; assay type: ADME, organism-based; conditions: in vivo
# How it was run: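 Bioavailability was derived from rat oral dosing in 1% N-methyl-2-pyrrolidone, 0.5% Methocel and 0.3% Tween-80, compared with intravenous dosing in a 70% PEG-400-based vehicle.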
# [3] = Volume of distribution at steady state in rat at 4 mg/kg, iv; assay type: ADME, organism-based; parameters: dose 4 mg/kg, route intravenous; conditions: in vivo, read-out: Vdss
# How it was run: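 Rats received intravenous dosing in a vehicle of 70% PEG-400.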
# [4] = AUC in rat at 10 mg/kg, po; assay type: ADME, organism-based; parameters: dose 10 mg/kg, route oral; conditions: plasma
# [5] = Cmax in rat at 10 mg/kg, po; assay type: ADME, organism-based; parameters: dose 10 mg/kg, route oral; conditions: in vivo
# [6] = tested on: Liver; assay: Liver-to-plasma partition coefficient in rat
concentration at 8 h [1],bioavailability [2],Vd [3],AUC [4],Cmax [5],Kp [6],SMILES
11 µM,11%,3.3 L/kg,1.3 µM·h,0.88 µM,360,COc1ccc2c(O[C@@H]3C[C@H]4C(=O)N[C@]5(C(=O)NS(=O)(=O)C6CC6)C[C@H]5/C=C\CCCCC[C@H](NC(=O)c5ccn(CC(F)(F)F)n5)C(=O)N4C3)cc(OC(C)C)nc2c1C
6.5 µM,6.1%,0.86 L/kg,0.36 µM·h,0.3 µM,323,COc1ccc2c(O[C@@H]3C[C@H]4C(=O)N[C@]5(C(=O)NS(=O)(=O)C6CC6)C[C@H]5/C=C\CCCCC[C@H](NC(=O)c5ccn(CC(F)F)n5)C(=O)N4C3)cc(OC(C)C)nc2c1C
56 µM,14%,0.97 L/kg,1.4 µM·h,1.3 µM,> 1500,COc1ccc2c(O[C@@H]3C[C@H]4C(=O)N[C@]5(C(=O)NS(=O)(=O)C6(C)CC6)C[C@H]5/C=C\CCCCC[C@H](NC(=O)c5ccn(C)n5)C(=O)N4C3)cc(OC(C)C)nc2c1C
73 µM,16%,2 L/kg,1.4 µM·h,0.87 µM,> 1500,COc1ccc2c(O[C@@H]3C[C@H]4C(=O)N[C@]5(C(=O)NS(=O)(=O)C6(C)CC6)C[C@H]5/C=C\CCCCC[C@H](NC(=O)c5cnn(C)n5)C(=O)N4C3)cc(OC(C)C)nc2c1C
